The source made the active and inactive calls.
How the values were obtained:
[1] = biological target: T1, Angiotensin II receptor (AT-1) type-1 (Rattus norvegicus, UniProt P29089+P25095); assay: In vitro binding affinity for rat liver angiotensin II receptor type 1, determined by displacement of the specially bound [3H]AII radioligand
T1 sequence (P29089 whole entry): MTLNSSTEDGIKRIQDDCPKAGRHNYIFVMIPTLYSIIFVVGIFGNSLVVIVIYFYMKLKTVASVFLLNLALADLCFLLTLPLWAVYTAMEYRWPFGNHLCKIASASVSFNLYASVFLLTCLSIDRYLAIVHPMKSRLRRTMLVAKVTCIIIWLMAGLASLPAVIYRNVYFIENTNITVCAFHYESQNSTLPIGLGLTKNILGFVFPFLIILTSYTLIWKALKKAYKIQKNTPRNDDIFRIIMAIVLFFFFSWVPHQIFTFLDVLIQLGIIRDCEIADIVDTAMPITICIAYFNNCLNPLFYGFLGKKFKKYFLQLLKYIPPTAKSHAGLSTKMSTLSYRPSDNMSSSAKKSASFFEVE
T1 sequence (P25095 whole entry): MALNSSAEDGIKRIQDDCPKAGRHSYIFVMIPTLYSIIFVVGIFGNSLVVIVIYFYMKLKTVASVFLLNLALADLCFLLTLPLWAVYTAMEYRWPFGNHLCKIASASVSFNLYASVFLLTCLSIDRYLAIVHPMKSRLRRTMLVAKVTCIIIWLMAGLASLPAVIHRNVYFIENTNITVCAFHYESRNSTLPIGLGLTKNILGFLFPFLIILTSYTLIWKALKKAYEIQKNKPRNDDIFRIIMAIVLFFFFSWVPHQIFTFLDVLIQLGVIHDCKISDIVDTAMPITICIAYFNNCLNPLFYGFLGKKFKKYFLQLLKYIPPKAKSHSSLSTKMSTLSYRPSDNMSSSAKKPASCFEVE

[2] = system: Rattus norvegicus; assay: Percent peak inhibition of pressor response induced by exogenously administered AII at 3 mg/kg in 2 or more pithed rats.; format: functional
[3] = system: Rattus norvegicus; assay: Percent peak inhibition of pressor response induced by exogenously administered AII at 1 mg/kg in 2 or more pithed rats.; format: functional
[4] = system: Rattus norvegicus; assay: Maximum fall in blood pressure in groups of four sodium-depleted rats, after peroral administration at the 3 mg/Kg; format: functional
Summary of the method: (§1)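 Male Sprague-Dawley rats (250 g) implanted with a telemetry device; after 1 week placed on a sodium-deficient diet and given furosemide 5 mg/kg sc at 48, 24 and 1 h before oral dosing. Blood pressure and heart rate recorded continuously for up to 48 h postdose. Maximum fall in blood pressure (mmHg) taken per group of four rats; doses of 10 mg/kg po or less.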

[5] = system: Rattus norvegicus; assay: Percent peak inhibition of pressor response induced by exogenously administered AII at 1 mg/kg in 2 or more pithed rats; Not active (<10% inhibition at the dose indicated); format: functional, organism-based; set-up: dose 1 mg/kg
[6] = system: Rattus norvegicus; assay: Percent peak inhibition of pressor response induced by exogenously administered AII at 0.3 mg/kg in 2 or more pithed rats.; format: functional
[7] = system: Rattus norvegicus; assay: Percent peak inhibition of pressor response induced by exogenously administered AII at 3 mg/kg in 2 or more pithed rats; Not active (<10% inhibition at the dose indicated); format: functional, organism-based; set-up: dose 3 mg/kg
[8] = system: Rattus norvegicus; assay: Maximum fall in blood pressure (mmHg) in groups of four sodium-depleted rats, after administration of test compounds at the indicated dose (mg/kg, p.o.).; format: functional; summary of the method: as §1
[9] = system: Rattus norvegicus; assay: Percent peak inhibition of pressor response induced by exogenously administered AII (submaximal dose (mg/kg) ) in groups of 2 or more pithed rats.; format: functional; set-up: concentration or dose not given beside the values

SMILES | IC50 [1] [nM] | inhibition in vivo at 3 mg/kg [2] [%] | inhibition in vivo at 1 mg/kg [3] [%] | further results
CCCCn1nc(C)c(C(=O)O)c1Cc1ccc(-c2ccccc2S(=O)(=O)NC(=O)c2ccccc2)cc1 | 12 | 76 |  | 
CCCn1nc(C2CC2)c(C(=O)O)c1Cc1ccc(-c2ccccc2S(=O)(=O)NC(=O)c2ccccc2)cc1 | 18 |  | 18.5 | 
CCCn1nc(C(C)(C)C)c(C(=O)OC)c1Cc1ccc(-c2ccccc2-c2nn[nH]n2)cc1 | 19 |  | 47.3 | 
CCn1nc(C)c(C(=O)O)c1Cc1ccc(-c2ccccc2-c2nn[nH]n2)cc1 | 120 |  | 61.2 | 
CCCCn1nc(C)c(C(=O)O)c1Cc1ccc(-c2ccccc2S(=O)(=O)NC(=O)OCC(C)C)cc1 | 30 |  | 76.3 | Activity [4]: 25 mmHg
CCCn1nc(C2CC2)c(C(N)=O)c1Cc1ccc(-c2ccccc2-c2nn[nH]n2)cc1 | 9.9 |  | 80.6 | 
CCCn1nc(C(C)C)c(C(=O)O)c1Cc1ccc(-c2ccccc2NS(=O)(=O)C(F)(F)F)cc1 | 74 |  |  | inhibition [5]: inactive
CCCCn1nc(C)c(C(N)=O)c1Cc1ccc(-c2ccccc2-c2nn[nH]n2)cc1 | 70 | 74.9 |  | 
CCCCn1nc(C)c(C(=O)O)c1Cc1ccc(-c2ccccc2-c2nn[nH]n2)cc1 |  |  |  | Activity [4]: 20 mmHg; inhibition in vivo at 0.3 mg/kg [6]: 62.6%
Cc1nn(CC(F)(F)F)c(Cc2ccc(-c3ccccc3-c3nn[nH]n3)cc2)c1C(=O)O | 770 |  |  | inhibition [7]: inactive
CCCCn1nc(C)c(C(=O)OC)c1Cc1ccc(-c2ccccc2-c2nn[nH]n2)cc1 | 55 | 52.5 |  | 
CCCCc1nc(Cl)c(CO)n1Cc1ccc(-c2ccccc2-c2nnn[nH]2)cc1 [LOSARTAN] |  | 93.5 |  | Activity [8]: 39 mmHg; Activity [4]: 13 mmHg; Inhibition [9]: 62.5%
CCCCn1nc(Cc2ccc(-c3ccccc3-c3nn[nH]n3)cc2)c(C(=O)O)c1C | 290 |  |  | 
CCCCn1nc(C)c(C(C)=O)c1Cc1ccc(-c2ccccc2-c2nn[nH]n2)cc1 | 65 |  | 11.8 | 
Cc1nn(-c2ccccc2)c(Cc2ccc(-c3ccccc3-c3nn[nH]n3)cc2)c1C(=O)O | 78 | 57.4 |  | 
CCCCn1nc(C)c(CO)c1Cc1ccc(-c2ccccc2-c2nn[nH]n2)cc1 | 350 | 11.5 |  | 
CCCn1nc(Cc2ccccc2)c(C(=O)O)c1Cc1ccc(-c2ccccc2-c2nn[nH]n2)cc1 | 4.6 |  | 37.7 | 

Reference: ChEMBL document CHEMBL1129942, “Synthesis and structure-activity relationship of a new series of potent AT1 selective angiotensin II receptor antagonists: 5-(biphenyl-4-ylmethyl)pyrazoles” (J Med Chem, 1997)
